Bioassay records (PubChem BioAssay)
bIAP act: intestinal alkaline phosphatase (bovine) activation | activation factor at 20 µM | purified bovine IAP, CDP-star luminescence, 30 min; active compounds read high; fold of DMSO-control signal, blank-subtracted | 200,000 compounds, 0.17% hits;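 active = activation factor of 2 or more at 20 µM, a signal rise over negative controls twice the positive control's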
mIAP inh: blocks mouse intestinal alkaline phosphatase. inhibition, % at 10 µM. 330,000 compounds, 0.2% hits. purified mouse IAP, CDP-Star luminescence, 30 min;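 active = inhibition of at least 40% at 10 µM in the primary screen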;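 also: plate controls were DMSO with enzyme for no effect and no enzyme wells for full effect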
hIAP act: increases human intestinal alkaline phosphatase activity; activation factor at 10 µM; purified human IAP, CDP-Star luminescence, 30 min; active compounds read high; 1 = vehicle-only enzyme, 0 = enzyme-free background; 330,000 compounds, 0.16% hits; AID 2524; P09923;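 active = activation factor of the enzyme at least 2-fold when tested at 20 µM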
Target sequence (P09923 whole entry, looked up): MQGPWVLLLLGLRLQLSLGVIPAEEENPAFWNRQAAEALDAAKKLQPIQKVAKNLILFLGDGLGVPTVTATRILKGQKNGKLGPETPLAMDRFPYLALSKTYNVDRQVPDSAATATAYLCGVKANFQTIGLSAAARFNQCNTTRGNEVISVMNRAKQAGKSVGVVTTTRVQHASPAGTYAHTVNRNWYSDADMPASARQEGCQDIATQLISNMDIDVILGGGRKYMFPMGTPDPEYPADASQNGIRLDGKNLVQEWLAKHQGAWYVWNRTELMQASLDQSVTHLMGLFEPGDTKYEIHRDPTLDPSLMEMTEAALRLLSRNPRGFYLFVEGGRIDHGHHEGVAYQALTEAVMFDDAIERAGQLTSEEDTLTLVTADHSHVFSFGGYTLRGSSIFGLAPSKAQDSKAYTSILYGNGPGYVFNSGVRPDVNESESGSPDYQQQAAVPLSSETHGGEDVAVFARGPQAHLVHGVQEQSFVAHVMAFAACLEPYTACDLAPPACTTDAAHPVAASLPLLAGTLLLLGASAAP
bIAP inh: intestinal alkaline phosphatase (bovine) inhibition; purified bovine IAP, CDP-star luminescence, 30 min; inhibition, % at 20 µM; 190,000 tested, under 10 active;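 active = over 50% inhibition of intestinal alkaline phosphatase at 20 µM in the single-dose screen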
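test system = bovine IAP enzyme | medium = DEA buffer 100 mM, pH 9.8, with MgCl2 1.0 mM, ZnCl2 0.02 mM | detection = luminescence | dosing = single compound dose of 20 µM, 2% DMSO final | incubation = 30 min reaction at room temperature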
mIAP activ: mouse IAP activation; muIAP, CDP-Star luminescence, 30 min; active compounds read high; 1 = vehicle-only enzyme signal, 0 = enzyme-free wells; activation factor at 10 µM; 330,000 compounds, 0.24% hits;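 active = activation factor of at least 2 at 20 µM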
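Assay system: mouse IAP enzyme; Reagent: CDP-Star chemiluminescent phosphatase substrate; Compound: DMSO-dissolved test compounds; Incubation: 30 min, room temperature; Technique: luminescence from enzymatic CDP-Star hydrolysis; Controls: DMSO-only wells and no-enzyme negative control.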
hIAP block: blocks human intestinal alkaline phosphatase; P09923; purified IAP, CDP-Star luminescence, 30 min; inhibition, % at 10 µM; 330,000 compounds, 0.12% hits; AID 2544;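 active = inhibition reaching a set limit with compound at 10 µM in the primary screen, cut at about 35% in these data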;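 also: plate controls were DMSO wells with enzyme for no effect and no-enzyme buffer wells for full effect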
mIAP inh conf: mouse IAP inhibition confirmation. purified mouse IAP, CDP-Star luminescence, 30 min. inhibition, % at 10 µM. shares compounds with mIAP inh. 11,000 compounds, 4.7% hits;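 active = inhibition of at least 40% at 10 µM in either of the two replicates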;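 also: plate controls were DMSO wells with enzyme for no effect and buffer wells lacking enzyme for full effect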
Numbers without * were called inactive; i = inactive; · = no result shown. The list is not random: actives were taken first. Their share in the collection is about 0.77%.

SMILES | bIAP act | mIAP inh | hIAP act | bIAP inh | mIAP activ | hIAP block | mIAP inh conf
N#CC1=C2SCN(c3ccc(F)cc3)CN2C(=O)CC1c1cccc(F)c1 (centres undefined) | 0.9 | 60* | 0.88 | 11 | 0.4 | 12 | 59*
CCc1cccc(CC)c1NC(=O)CN1C2CCCC1CC(NC(=O)Nc1cccc(OC)c1)C2 (centres undefined) | 1.4 | -175 | 1.9 | -39 | 2.7* | -91 | -136
O=C(NCC1CCN(Cc2ccccc2F)CC1)Nc1cccc(Br)c1 | · | -226 | 1.4 | · | 3.3* | -39 | -105
COc1ccc(NC(=O)NC23CC4(C)CC(C)(CC(C)(C4)C2)C3)cc1 | 1 | -207 | 1.3 | 0 | 3.1* | -30 | -108
N#Cc1c(-c2ccccc2)nc(N2CCCCCC2)[nH]c1=O | 1 | 5 | 0.99 | 1 | 0.95 | 1 | ·
NC(=O)CC1Nc2cccc3cccc(c23)NC1=O (centres undefined) | 0.9 | 41* | 1.2 | 5 | 0.59 | -17 | 50*
COc1ccccc1/C=c1\sc2nc(-c3ccco3)nn2c1=O | 0.9 | 42* | 0.78 | 5 | 0.58 | 22 | 70*
N#CCC(=O)N/N=C/c1ccc(OCC(=O)Nc2ccc(F)cc2)cc1 | 0.8 | 6 | 1.2 | 17 | 0.94 | -17 | ·
Cc1cccc(NC(=O)NC(C)CCc2ccccc2)c1 (centres undefined) | 1.1 | -180 | 1 | -13 | 2.8* | -4 | -183
NC1=NN=C(N2N=C(c3ccccc3)CC2(O)C(F)(F)F)n2ncnc2C1 (centres undefined) | 1.4 | 28 | 1.1 | -41 | 0.72 | -10 | ·
CC(C)N1CC(C(=O)Nc2ccccc2)CC1=O (centres undefined) | 0.9 | -2 | 1.2 | 7 | 1 | -15 | ·
COc1ccc(NC(=O)Nc2ccc3c(c2)C(=O)N([C@H](C)CO)C[C@H](C)[C@@H](CN(C)S(=O)(=O)c2cccs2)O3)cc1 | · | -175 | 1 | · | 2.7* | -4 | -110
O=[N+]([O-])c1cccc(-c2noc3c2-c2nc(Cc4cccc5ccccc45)sc2CC3)c1 | · | 8 | 1 | · | 0.92 | -4 | ·
CCCCOc1ccc(NC(=O)C(=O)NCCCn2ccnc2)cc1 | 1.3 | 11 | 1.1 | -25 | 0.89 | -12 | ·
COc1ccc(NC(=O)NC[C@@H]2CC[C@@H](Cc3ccc(-c4ccccc4)cc3)O2)cc1 | · | -171 | · | · | 2.7* | · | -182
CC(=O)Nc1ccc(C(=O)NC2CCSc3ccccc32)cc1 (centres undefined) | · | 0 | 0.92 | · | 1 | 8 | ·
NC(=O)NC[C@@H]1CC[C@@H](Cc2ccc(-c3ccccc3)cc2)O1 | · | -4 | · | · | 1 | · | ·
Cc1ccc(NCc2ccc(C)s2)cc1 | · | 22 | 0.96 | · | 0.78 | 4 | ·
CCS(=O)(=O)n1nc(-c2ccco2)nc1SC | 0.9 | 22 | 0.99 | 6 | 0.78 | 1 | 36*
COc1ccccc1NS(=O)(=O)c1cccc(NC(=O)NCCCl)c1 | · | -8 | 1.1 | · | 1.1 | -9 | ·
N#Cc1ccc(OCC(=O)NC2CCCCCC2)cc1 | · | -8 | 0.95 | · | 1.1 | 5 | ·
COc1cccc(CNC(=O)CCNS(=O)(=O)c2ccc3[nH]c(=O)oc3c2)c1 | · | 49* | 1.1 | · | 0.51 | -8 | 77*
O=C(Nc1ccc(C(=O)N2CCCCC2)cc1)Nc1cccc(Cl)c1 | · | -171 | 1.5 | · | 2.7* | -49 | -139
O=C(COc1ccccc1F)OCC(=O)c1ccc([N+](=O)[O-])cc1 | · | 4 | 0.98 | · | 0.96 | 2 | ·
COc1ccc(CN2C3CCCC2CC(NC(=O)Nc2cccc(C)c2)C3)cc1 (centres undefined) | 0.9 | i | 0.95 | 7 | 12* | 5 | i
O=C(Nc1nc(-c2ccco2)c(-c2ccco2)s1)C1CC(=O)N(c2ccc3c(c2)OCCO3)C1 (centres undefined) | 0.9 | 54* | 0.91 | 5 | 0.46 | 9 | 69*
O=C(N/N=C\c1ccc(O)c([N+](=O)[O-])c1)C1COc2ccccc2O1 (centres undefined) | · | 4 | 1.1 | · | 0.96 | -10 | ·
Cc1ncc(CO)c(/C=N/NC(=O)c2cc3c(s2)CCCC3)c1O | 1.1 | 16 | 1.4 | -8 | 0.84 | -45 | ·
